The nature of experiment [1]: Reduction in LDL cholesterol on cholestyramine-primed hamster serum at 10 mg/kg, po after 7 days. Format: functional. Details: scale not given: the % may be the effect or the level left. An outline of the steps: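 Cholestyramine-primed hamsters were dosed orally at 10 mg/kg once daily for 7 days. At the end of treatment, serum LDL-C was measured and percent reduction calculated against an untreated control group.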

Experiment [2] in a line: Inhibition of cholesterol synthesis in rat myocyte. The conditions noted are these: Ventricular myocyte. Format: functional, cell-based.
A further experiment concerns Hepatocyte. Briefly: Inhibition of cholesterol synthesis in rat hepatocyte. Format: functional, cell-based.
The target in experiment [3] is T1, 3-hydroxy-3-methylglutaryl-coenzyme A reductase (Homo sapiens, UniProt P04035).
T1 sequence (P04035 whole entry): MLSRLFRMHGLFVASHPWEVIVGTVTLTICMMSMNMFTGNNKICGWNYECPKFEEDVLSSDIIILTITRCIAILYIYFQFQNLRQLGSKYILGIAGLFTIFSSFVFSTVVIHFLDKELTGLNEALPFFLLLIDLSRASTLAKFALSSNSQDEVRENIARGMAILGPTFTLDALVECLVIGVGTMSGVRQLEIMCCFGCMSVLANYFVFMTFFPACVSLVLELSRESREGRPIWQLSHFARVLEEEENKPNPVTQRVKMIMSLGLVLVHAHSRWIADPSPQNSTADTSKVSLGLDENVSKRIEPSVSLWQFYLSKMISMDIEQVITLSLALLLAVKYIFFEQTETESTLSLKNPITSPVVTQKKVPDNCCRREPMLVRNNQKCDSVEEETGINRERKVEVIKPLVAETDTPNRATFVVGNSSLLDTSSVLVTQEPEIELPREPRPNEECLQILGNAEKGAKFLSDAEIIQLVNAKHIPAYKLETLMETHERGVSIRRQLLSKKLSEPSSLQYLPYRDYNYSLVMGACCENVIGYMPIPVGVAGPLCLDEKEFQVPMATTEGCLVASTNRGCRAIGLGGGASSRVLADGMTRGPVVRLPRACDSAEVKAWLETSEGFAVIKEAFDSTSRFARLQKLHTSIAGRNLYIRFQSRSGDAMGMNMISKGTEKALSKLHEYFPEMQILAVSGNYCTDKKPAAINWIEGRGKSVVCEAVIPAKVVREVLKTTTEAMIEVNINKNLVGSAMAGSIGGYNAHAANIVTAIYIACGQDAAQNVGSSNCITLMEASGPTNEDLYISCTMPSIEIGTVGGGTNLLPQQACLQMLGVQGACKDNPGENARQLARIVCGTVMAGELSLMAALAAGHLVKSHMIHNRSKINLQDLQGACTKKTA
The experiment can be described thus: Inhibition of HMG-CoA reductase.

For another experiment, the system named is Mus musculus. The experiment can be described thus: Inhibition of acute cholesterol synthesis in mouse at 1 mg/kg. Format: functional. The conditions noted are these: read-out: Inhibition.
Experiment [4] can be described thus: Reduction in LDL cholesterol on cholestyramine-primed orally dosed hamster plasma after 7 days. The following applies: Cricetulus griseus, po, 168 h. Format: functional. In short, it runs like this:
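Cholestyramine-primed hamsters were dosed orally once daily for 7 days at 0.1, 0.5, 1, 5, 10 or 50 mg/kg (separate groups, n = 10 each). Animals were sacrificed 2 h after the final dose and plasma LDL measured. Results are mean ± SEM percent change from control, with ED50 derived from the dose–response.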

Structures are written as SMILES.

The IC50 is the concentration that gives 50% inhibition. With `CNC(=O)c1c(-c2ccccc2)c(-c2ccc(F)cc2)c(CC[C@@H](O)C[C@@H](O)CC(=O)[O-])n1C(C)C.[Na+]`, the Activity in experiment [1] was -12%. The IC50 in experiment [2] is 5300 nM; with Hepatocyte, 1.2 nM; in experiment [3], 8.8 nM. Also, the inhibition in vivo at 1 mg/kg with Mus musculus was 83%.

One may read the ED50 as the dose that gives a 50% effect, or the effect in half of the subjects. With `CCNC(=O)c1c(-c2ccccc2)c(-c2ccc(F)cc2)c(CC[C@@H](O)C[C@@H](O)CC(=O)[O-])n1C(C)C.[Na+]`, the Activity in experiment [1] is -24%. For the same compound, the IC50 in experiment [2] was determined as 2270 nM; in the experiment on Hepatocyte it was 0.7 nM; in experiment [3], 12 nM. For the same compound, in experiment [4], the ED50 came out at 3 mg/kg. The inhibition in vivo at 1 mg/kg in the experiment with Mus musculus was found to be 76%.

The values above are taken from ChEMBL document CHEMBL1140655, “Design and synthesis of hepatoselective, pyrrole-based HMG-CoA reductase inhibitors” (Bioorg Med Chem Lett, 2007).
